# Bioassay records from PubChem BioAssay.
# Hits are enriched below; roughly 3.3% of the tested compounds scored in any of these assays.
# HTR2A ag = activates the mouse 5-HT2A serotonin receptor; P35363; CHO-K1 mHTR2A beta-arrestin complementation, luminescence; percent of 30 µM serotonin response; activation, % at 7.6 µM; actives 0.66% (n = 360,000); AID 624169;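 active means activation above a run cutoff, the mean activation of all tested compounds plus 3 SD, cut at about 14% in these data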
# Target sequence (P35363 whole entry, looked up): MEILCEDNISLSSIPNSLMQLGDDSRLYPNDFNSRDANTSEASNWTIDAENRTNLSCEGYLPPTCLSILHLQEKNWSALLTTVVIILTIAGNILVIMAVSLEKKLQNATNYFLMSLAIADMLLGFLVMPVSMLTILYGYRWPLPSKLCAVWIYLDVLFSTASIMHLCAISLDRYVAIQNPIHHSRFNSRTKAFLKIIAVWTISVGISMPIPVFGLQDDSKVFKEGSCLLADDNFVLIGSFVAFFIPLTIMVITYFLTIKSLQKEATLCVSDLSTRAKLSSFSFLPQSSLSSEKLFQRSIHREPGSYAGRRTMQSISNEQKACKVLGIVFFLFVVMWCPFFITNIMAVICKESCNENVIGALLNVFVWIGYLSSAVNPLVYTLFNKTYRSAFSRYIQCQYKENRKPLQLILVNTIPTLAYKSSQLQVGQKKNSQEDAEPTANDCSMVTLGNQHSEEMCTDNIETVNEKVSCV
# CendR NRP1 mod = NRP-1/CendR interaction modulation | inhibition, % at 25 µM | O14786 | actives 0.85% (n = 360,000) | FAM-RPARPAR peptide binding to NRP-1, fluorescence polarization | AID 602438;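 active means inhibition or corrected inhibition above about 18%, plus a signal ratio from 0.5 to 1.5, limit read from the data, passing the limit was not always enough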
# HGIII-sPLA2 inh = Inhibits HGIII-sPLA2 liposome hydrolysis, primary screen; QFRET BODIPY PC-A2 liposome hydrolysis, fluorescence; AID 743126; inhibition, % at 12.2 µM; actives 0.56% (n = 370,000); Q9NZ20;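 active means inhibition above mean plus 3 SD of compounds lying within the high and low control bounds, cut at about 19% in these data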
# PfM18AAP inh = blocks P. falciparum M18 aspartyl aminopeptidase | actives 1.2% (n = 290,000) | inhibition, % at 7.35 µM | AID 1822 | recombinant PfM18AAP, H-Glu-NHMec fluorogenic cleavage;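 active means inhibition above the campaign mean inhibition over all tested compounds plus 3 SD, cut at about 28% in these data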
# Arrestin-AP2 inh = inhibitors of human beta-arrestin and AP2 interaction | FITC-arrestin peptide / GST-AP2 beads, flow cytometry; AP2 beta2 appendage carries R879A mutation | inhibition, % at 10 µM | actives 0.31% (n = 340,000);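 active means inhibition above a set limit, near 3 SD of compounds lacking own fluorescence, cut at about 54% in these data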
#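 System: GST-AP2 R879A glutathione beads | Also added: FITC-arrestin peptide, 50 nM | Times: 12 min plus 1 h, RT | Signal: Bead flow cytometry, FITC channel | Buffer or medium: PBS with 0.05% Tween 20 and 0.1% BSA | Read-out basis: Percent drop in bead-associated FITC signal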
# Lipid droplet = hepatic lipid droplet formation modulation; AML12 mouse hepatocytes, oleate lipid droplets, BODIPY imaging; AID 1656; inhibition, % at 6.5 µM; actives 0.4% (n = 240,000);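 active means lipid droplet intensity inhibited by at least 50%, with more than 500 cells counted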
#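 Assay system: AML12 hepatocytes (mouse); Probe or stimulus: oleic acid at 100 µM to induce lipid droplet formation; Dosing: compound at 6.5 µM only; Schedule: compound with oleate, overnight; Detection: fluorescence imaging, 20x objective, two fields per well; Measure: % inhibition of lipid droplet signal.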
# Numbers stand for hits; 0 = inactive; - = no result shown.
SMILES,HTR2A ag,CendR NRP1 mod,HGIII-sPLA2 inh,PfM18AAP inh,Arrestin-AP2 inh,Lipid droplet
O=C(Nc1ccccc1)Nc1nc2ncccn2c1-c1ccc(C(F)(F)F)cc1,-,-,0,-,-,-
COC(=O)C[C@@H]1C=C[C@H](NC(=O)Nc2cc(F)ccc2F)[C@@H](CO)O1,0,0,0,-,-,-
O=C1C(C=Nc2ccccc2O)=C(O)c2ccccc21,0,0,0,0,0,-
CC(C)OC(=O)c1ccc(NC(=O)c2ccccc2)cc1,0,35,0,0,0,0
Clc1c(Cl)c(Cl)c2n[nH]nc2c1Cl,18,0,0,0,0,0
COC(=O)c1ccccc1NC(=O)CSc1n[nH]c(CC(C)C)n1,0,0,0,0,0,0
O=C(OC1CCOC1=O)C1CCN(S(=O)(=O)c2c(Cl)cccc2Cl)CC1 (stereo not drawn),0,20.2,0,-,0,-
O=C(CNC(=O)c1ccc(Br)cc1)NCC(=O)OCC(=O)c1ccc(F)cc1,0,26.1,0,0,0,0
O=c1cnnc(N/N=C/c2c[nH]c3ccccc23)[nH]1,0,0,0,29,0,0
Cn1c(=O)c2[nH]c(-c3ccccc3Cl)c(O)c2n(C)c1=O,0,0,0,44,0,0
C=CCNC(=S)NNC(=O)COc1ccc2cc(Br)ccc2c1,15.8,0,0,0,0,0
O=C(Nn1cnnc1)c1cc2c(s1)CCCC2,0,0,0,32,0,0
CCCCNC(=O)C[C@H]1C[C@@]2(C(=O)OC)C(=C[C@H](C(C)(C)C)O[C@@H]2C)N(Cc2ccccc2)C1=O,-,-,0,-,-,-
COc1ccc2c(c1)CCCN2C(=O)C1CCCN(S(=O)(=O)c2ccc(Br)s2)C1 (stereo not drawn),-,-,0,-,-,-
NC(=O)c1ccccc1N=Cc1cccnc1,0,33,0,-,0,-
CS(=O)(=O)N1CCN(c2ccccc2NC(=O)Cc2ccc(Cl)cc2)CC1,0,28,0,0,0,0
CC(C)(C)c1ccc(-c2nnc(SCC(=O)Nc3cccc4ccccc34)n2Cc2ccco2)cc1,-,-,0,-,-,-
CN1C(=O)Cc2cc(S(=O)(=O)N3CCN(c4ccc(Cl)cc4)CC3)ccc21,15,0,0,0,0,0
CCOC(=O)C1=CCN(S(C)(=O)=O)C1c1ccc(C)cc1 (stereo not drawn),0,0,0,-,-,-
CCOC(=O)c1c(C)[nH]c(C(=O)N/N=C\c2ccccc2O)c1C,0,0,0,0,0,0
O=C(CC1C(=O)NCCN1Cc1cccc(Oc2ccccc2)c1)NCCCn1cccn1 (stereo not drawn),0,23,0,0,0,0
O=C(NCc1ccc(C(=O)N2CCCC2)cc1)c1cccc(Br)c1,-,-,0,-,-,-
COc1ccc(OC)c(S(=O)(=O)NC(=O)C2(C)CCN2C(=O)CC2CCCC2)c1 (stereo not drawn),0,0,0,-,-,-
CCOc1ccc(N(C)c2ccc(/C=C3/SC(=S)NC3=O)cc2)cc1,0,0,0,0,0,0
COc1ccc(C(=O)OCC(=O)N2CCN(S(=O)(=O)c3ccc(C)cc3)CC2)cc1[N+](=O)[O-],0,26,0,-,0,-
SMILES,HTR2A ag,CendR NRP1 mod,HGIII-sPLA2 inh,PfM18AAP inh,Arrestin-AP2 inh,Lipid droplet
O=C(COc1cc(Cl)c(Cl)cc1Cl)Nc1ccc([N+](=O)[O-])cc1Cl,0,24.3,0,0,0,0
COc1cc(OC)cc(C(=O)NCC(=O)OCc2ccc(Cl)c(Cl)c2)c1,0,0,0,-,0,-
CC(C)C[C@H]1COc2cc(N3CCSCC3)ccc2S(=O)(=O)N1C,-,-,0,-,-,-
CC(C)C(=O)NC(=S)/C=C1/N(C)c2ccccc2C1(C)C,0,0,0,0,0,0
CCCCNC(=O)COC(=O)CCC(=O)c1ccc(Cl)cc1,0,0,0,0,0,0
Cc1ccc(Nc2nc(-c3ccc(F)cc3)cs2)nc1,0,0,0,0,0,-
COCc1cc(=O)[nH]c(/N=C(\N)Nc2ccc(C)cc2C)n1,0,27.0,0,0,0,0
C[C@H]1COc2cc(Br)ccc2S(=O)(=O)N1Cc1cn(Cc2ccc(Br)cc2)nn1,-,-,0,-,-,-
c1ccc(CN2CCN(c3ncnc4c3[nH]c3ccccc34)CC2)cc1,23.8,0,0,0,0,-
NC1=CC(=O)C(=O)c2ccccc21,0,29,0,-,0,-
O=C1CCC(=O)N1c1cccc(OS(=O)(=O)c2ccccc2)c1,0,0,0,35.7,0,0
O=[N+]([O-])c1cc(Br)ccc1NS(=O)(=O)c1ccccc1,0,0,0,-,0,-
CC(C)Cn1cnc2c(SCc3ccccc3F)nc(N)nc21,0,26,0,-,0,-
O=C(CCNS(=O)(=O)c1ccccc1)N1CCN(C(c2ccccc2)c2ccccc2)CC1,0,0,0,0,0,0
O=S(=O)(Nc1ccc(O)c(NS(=O)(=O)c2ccccc2)c1)c1ccccc1,0,0,0,68,0,0
CC(C)CNC(=O)OCc1cn(Cc2c(F)cccc2F)nn1,-,-,0,-,-,-
O=c1[nH]nc(-c2ccc[nH]2)[nH]1,0,0,0,-,-,-
CCC(=O)Nc1nc(C)c(Oc2ccccc2)c(=O)[nH]1,0,24,0,0,0,-
O=c1ccc(-c2n[nH]c(=S)n2-c2ccc(F)c(Cl)c2)n[nH]1,0,0,0,0,0,0
Cn1nc(C(C)(C)C)cc1C(=O)N1CCCC(c2cc(C(=O)Nc3ccccc3Cl)no2)C1 (stereo not drawn),0,0,0,-,-,-
Cc1cc[n+](-c2[nH]c(=O)sc2/C=N/NC([S-])=Nc2ccccc2)cc1C,0,35,0,32,0,0
COc1ccc(C(C(=O)N(C)C2CCCC2)N(Cc2ccc(F)cc2)C(=O)c2csc(N3CCOCC3)n2)cc1OC (stereo not drawn),-,-,0,-,-,-
O=C(Cn1cnc2cc([N+](=O)[O-])ccc2c1=O)NCCc1ccc(Cl)cc1,0,20,0,0,0,0
O=C(Cc1ccccc1Cl)NCCN1C(=O)C2C3C=CC(C3)C2C1=O (stereo not drawn),-,-,0,-,-,-
COc1cc2c(cc1OC)CN(C(=O)CSc1nc3[nH]ncc3c(=O)n1-c1ccccc1)CC2,-,-,-,31.3,-,0
CC/C=C/C(=O)N1CC2(CC(c3cccc(NC(=O)c4ccccc4)c3)=NO2)C[C@@H]1C(N)=O (stereo partly drawn),0,23.4,0,0,0,-
